NR2E3 ag-1 = agonists of human nuclear receptor NR2E3; Q9Y5X4; GST-NR2E3/biotin-RetCOR TR-FRET, 1536-well; inhibition of corepressor binding, % at 4.78 µM; 320,000 tested, 0.12% active; AID 2300;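 active means percent inhibition above the cutoff of mean plus 3 SD of all tested compounds, set per screening campaign, cut at about 20% in these data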;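 further: 0% = DMSO wells and 100% = biotin wells as full block of FRET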
Target sequence (Q9Y5X4 whole entry, looked up): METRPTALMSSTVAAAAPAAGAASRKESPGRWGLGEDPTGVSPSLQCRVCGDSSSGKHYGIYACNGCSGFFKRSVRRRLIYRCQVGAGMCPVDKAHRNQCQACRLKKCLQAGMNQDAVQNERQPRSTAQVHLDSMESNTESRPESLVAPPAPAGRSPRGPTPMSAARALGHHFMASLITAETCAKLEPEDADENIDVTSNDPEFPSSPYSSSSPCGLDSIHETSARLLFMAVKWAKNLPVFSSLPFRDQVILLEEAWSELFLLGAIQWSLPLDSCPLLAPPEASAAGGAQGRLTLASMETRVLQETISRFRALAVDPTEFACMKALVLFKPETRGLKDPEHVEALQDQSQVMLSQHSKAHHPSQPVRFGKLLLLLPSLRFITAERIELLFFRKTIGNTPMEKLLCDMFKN
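Format: 1536-well format; test system: GST-NR2E3 and biotin-RetCOR proteins; read-out basis: percent inhibition of TR-FRET ratio; timing: 5 h incubation at 4 °C; detection: time-resolved FRET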
DAX1 inh-1 = inhibitors of DAX1 repression of SF-1 activated StAR promoter | HEK293T StAR-luciferase reporter, SF-1/DAX-1 repression relief | inhibition, % at 6.8 µM | 370,000 tested, 1.1% active;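 active means inhibition above the mean over all tested compounds plus 3 SD, cut at about 3.6% in these data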;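 further: 0% = DAX-1 cells with DMSO and 100% = cells lacking DAX-1 with DMSO; higher inhibition means more luminescence from relief of DAX-1 repression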
SMARCA2 act = activators of SMARCA2 function | 370,000 tested, 1% active | MG213 cells, MMTV-luciferase reporter, dexamethasone, overnight | activation, % at 9.1 µM | AID 652017; in the data active means activation above about 7.8%;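 further: 0% = vehicle wells and 100% = reference activator wells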
NR2E3 ag-2 = activates human NR2E3 receptor. inhibition of corepressor binding, % at 3.98 µM. CHO-S Gal4-NCOR/VP16-NR2E3 two-hybrid, luciferase. 360,000 tested, 0.35% active;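 active means inhibition above the mean of all tested compounds plus 3 SD, cut at about 70% in these data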;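 further: 0% = DMSO with NR2E3 transfected cells and 100% = cells lacking NR2E3 construct; higher means lower luciferase signal from less NR2E3 corepressor binding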
DAX1 inh-2 = inhibitors of human orphan nuclear receptor DAX1 (NR0B1). P51843. AID 504766. 340,000 tested, 0.99% active. inhibition, % at 6.75 µM. HEK293 Gal4-DAX1 luciferase reporter, luminescence;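 active means inhibition above the mean over all tested compounds plus 3 SD, cut at about 4.2% in these data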;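 further: 0% = DAX1-transfected cells with DMSO and 100% = empty-vector control cells with DMSO; inhibition shows as a rise in luminescence from relieved DAX1 repression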
Target sequence (P51843 207-470 limits assumed): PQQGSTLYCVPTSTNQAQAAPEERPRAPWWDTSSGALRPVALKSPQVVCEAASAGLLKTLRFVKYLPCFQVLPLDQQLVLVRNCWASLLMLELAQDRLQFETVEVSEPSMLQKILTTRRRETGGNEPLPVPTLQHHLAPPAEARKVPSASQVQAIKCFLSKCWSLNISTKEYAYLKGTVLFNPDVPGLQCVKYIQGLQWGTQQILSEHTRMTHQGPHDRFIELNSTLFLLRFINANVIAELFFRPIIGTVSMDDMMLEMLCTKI
GASC-1 inh = inhibitors of human GASC-1 (JMJD2C) demethylase | 330,000 tested, 0.069% active | Q9H3R0 | GST-JMJD2C(1-420) H3K9me3 demethylation, DELFIA europium | inhibition, % at 2.35 µM;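 active means more than half of a compound's replicate wells show inhibition beyond 50%, single wells judged on their own value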;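 further: signal counts dimethyl H3K9 product captured on neutravidin plate; 0% = median of DMSO wells and 100% = 0.3 times that DMSO median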
NR2E3 ag confirm = confirmation of human NR2E3 agonists; CHO-S mammalian two-hybrid NR2E3-NCOR, luciferase luminescence; shares compounds with NR2E3 ag-2; 2,300 tested, 51% active; inhibition, % at 3.98 µM;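 active means average inhibition above a cutoff equal to the mean inhibition of all tested compounds plus one SD, cut at about 70% in these data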;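 further: 0% = DMSO in NR2E3 cells and 100% = DMSO in cells lacking NR2E3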
VP16 counter = counter-screen for NR2E3 agonists: GAL4-VP16 reporter inhibitors | shares compounds with NR2E3 ag-2 | CHO-S GAL4-VP16 luciferase reporter, luminescence | inhibition, % at 3.98 µM | 2,300 tested, 29% active;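 active means mean inhibition above a cutoff equal to the average over all tested compounds plus one standard deviation, cut at about 70% in these data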;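 further: luciferase from a UAS reporter driven by GAL4-VP16 transactivation; 0% = DMSO with VP16-transfected cells and 100% = DMSO with cells lacking VP16; higher means less reporter light so more repression of VP16 activity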
* hit, by the source's call. Compounds with a hit are over-represented: about 3.2% of the library has one in this group of screens.

Results for NC(=S)c1cn(C2OC(CO)C(O)C2O)c2ncnc(N)c12 (stereo unspecified) ?
NR2E3 ag-1: -0.1; DAX1 inh-1: -2.4; SMARCA2 act: -9.4; NR2E3 ag-2: 103.2*; DAX1 inh-2: -6.3; GASC-1 inh: 19.1; NR2E3 ag confirm: 98.2*; VP16 counter: 88.0*

What do the screens show for `COC(=O)C(O)(c1ccc(NC(=S)NC(=O)c2ccc(Cl)cc2Cl)cc1)C(F)(F)F` (stereo unspecified)?
NR2E3 ag-1: 2.2; DAX1 inh-1: -0.1; SMARCA2 act: -3.0; NR2E3 ag-2: 8.0; DAX1 inh-2: 1.6; GASC-1 inh: 0.6

Results for NC(Cc1ccc(Cl)cc1)c1csc(Nc2ccccn2)n1 (stereo unspecified) ?
DAX1 inh-1: -1.3; SMARCA2 act: -4.1; NR2E3 ag-2: -9.2

How did CC(=O)OC[C@]12CCC(C)=C[C@H]1O[C@@H]1[C@H](O)[C@@H](OC(C)=O)[C@@]2(C)[C@]12CO2 do in these assays?
NR2E3 ag-1: -0.7; DAX1 inh-1: -7.0; SMARCA2 act: -8.3; NR2E3 ag-2: 102.2*; DAX1 inh-2: -9.6; NR2E3 ag confirm: 99.9*; VP16 counter: 99.2*

Results for Cc1c(N=Nc2c(O)[nH]c(=S)[nH]c2=O)c(=O)n(-c2ccccc2)n1C ?
NR2E3 ag-1: -4.4; DAX1 inh-1: -0.8; SMARCA2 act: -1.4; NR2E3 ag-2: -13.5; DAX1 inh-2: 0.5; GASC-1 inh: 5.1

How did Nc1ncnc2c1ccn2[C@@H]1O[C@H](CO)[C@@H](O)[C@H]1O do in these assays?
NR2E3 ag-1: 2.1; DAX1 inh-1: -5.8; SMARCA2 act: -7.8; NR2E3 ag-2: 99.6*; DAX1 inh-2: -5.5; GASC-1 inh: 59.8; NR2E3 ag confirm: 97.7*; VP16 counter: 88.6*

How did Cn1c(O)c(C=NCCN2CCN(C(=O)Nc3ccccc3)CC2)c(=O)n(C)c1=O do in these assays?
NR2E3 ag-1: -4.2; DAX1 inh-1: -0.1; SMARCA2 act: 0.4; NR2E3 ag-2: -29.6; GASC-1 inh: -11.9

Results for CC(=O)c1cn(Cc2ccccc2C#N)c2ccccc12 ?
NR2E3 ag-1: 1.6; DAX1 inh-1: -3.1; SMARCA2 act: -7.1; NR2E3 ag-2: 74.7*; DAX1 inh-2: -3.2; GASC-1 inh: 12.4; NR2E3 ag confirm: 87.9*; VP16 counter: 85.4*

How did COc1ccc2nc(-c3ccc(CN4CCC(n5nnc6ccccc65)CC4)cc3)c(-c3ccccc3)nc2c1 do in these assays?
DAX1 inh-1: -3.1; SMARCA2 act: -3.3

Results for Clc1ccc2[nH]c3c(c2c1)CCNC3 ?
NR2E3 ag-1: 0.5; DAX1 inh-1: -0.2; SMARCA2 act: -0.1; NR2E3 ag-2: -1.0; DAX1 inh-2: 2.6; GASC-1 inh: 4.4

How did COC(=O)C1=C(c2ccc(OC(F)(F)F)cc2)C[C@@H]2CC[C@H]1N2C(=O)NCCc1ccccc1 do in these assays?
NR2E3 ag-1: 3.7; DAX1 inh-1: -0.6; SMARCA2 act: -2.7; NR2E3 ag-2: 21.4; DAX1 inh-2: 1.3; GASC-1 inh: 4.8

Results for CCC(=NCCOc1ccc(Cl)cc1)c1c(O)n(C)c(=O)n(C)c1=O ?
NR2E3 ag-1: -0.5; DAX1 inh-1: -2.2; SMARCA2 act: -5.4; NR2E3 ag-2: 79.2*; DAX1 inh-2: -2.4; GASC-1 inh: 4.7; NR2E3 ag confirm: 95.6*; VP16 counter: 82.9*

How did CC(O)C1C=CC=CC(=O)OC2CC3OC4C5OC5(C)CCC4(COC(=O)C4OC4(C)C(O)CO1)C2(C)C31CO1 (stereo unspecified) do in these assays?
DAX1 inh-1: -9.7; SMARCA2 act: -10.9; NR2E3 ag-2: 101.1*; DAX1 inh-2: -6.7; NR2E3 ag confirm: 99.2*; VP16 counter: 97.4*

Results for Cc1cc(C)c(NC2=NCCS2)cc1C ?
DAX1 inh-1: -1.5; SMARCA2 act: -3.5; NR2E3 ag-2: 18.3; DAX1 inh-2: 2.1

How did CN1CC[C@@H]2CN[C@H](c3ccccc3Br)C[C@@H]21 do in these assays?
DAX1 inh-1: 1.6; SMARCA2 act: 0.2

What do the screens show for `O=C(NC1CCCCC1)N1Cc2cc(-c3ccccc3)ccc2-n2nncc2C1`?
DAX1 inh-1: -1.0; SMARCA2 act: 2.9; NR2E3 ag-2: 14.1

Results for c1ccc2c(c1)[IH]c1ccccc1-2 ?
DAX1 inh-1: -5.5; SMARCA2 act: -4.2; NR2E3 ag-2: 100.5*; DAX1 inh-2: -3.5; NR2E3 ag confirm: 97.5*; VP16 counter: 88.0*

Results for CC(=O)OC1C(=O)OCC23CCC4(C)OC4C2OC2CC(OC(=O)C=CC=CC(=O)OCCC1C)C3(C)C21CO1 (stereo unspecified) ?
DAX1 inh-1: -7.2; SMARCA2 act: -10.6; NR2E3 ag-2: 101.8*; DAX1 inh-2: -6.7; NR2E3 ag confirm: 98.5*; VP16 counter: 98.6*

How did O=c1[nH]c2ccccc2n1C1CCN(C(CCc2ccccc2)c2nnnn2-c2ccc3c(c2)OCCO3)CC1 (stereo unspecified) do in these assays?
DAX1 inh-1: -4.3; SMARCA2 act: -5.6; NR2E3 ag-2: 47.6; NR2E3 ag confirm: 50.7; VP16 counter: 14.6

How did C#C[C@@]1(O)CCC2C3CCC4=C/C(=N/OCC(=O)NC(CCC(N)=O)C(=O)O)CC[C@]4(C)C3CC[C@@]21C (stereo partly specified) do in these assays?
NR2E3 ag-1: 3.6; DAX1 inh-1: -0.1; SMARCA2 act: 0.9; NR2E3 ag-2: 4.7; DAX1 inh-2: 1.5; GASC-1 inh: -6.2

What do the screens show for `Clc1cc(Cl)cc(CN2Cc3cc(Br)ccc3-n3nncc3C2)c1`?
DAX1 inh-1: -0.3; SMARCA2 act: -2.2

Results for COC(=O)C1=C(c2ccc(C(C)=O)cc2)C[C@@H]2CC[C@H]1N2C(=O)NCc1ccc2c(c1)OCO2 ?
NR2E3 ag-1: 0.9; DAX1 inh-1: -0.7; SMARCA2 act: -0.3; NR2E3 ag-2: -5.0; DAX1 inh-2: 0.8; GASC-1 inh: 0.0

How did N#Cc1ccc(NC(=S)N2Cc3ccc(Br)cc3-n3nncc3C2)cc1 do in these assays?
DAX1 inh-1: -0.7; SMARCA2 act: -4.9

What do the screens show for `CC(=O)c1cn(Cc2ccccc2F)c2ccccc12`?
DAX1 inh-1: -1.3; SMARCA2 act: -5.4; NR2E3 ag-2: 83.2*; DAX1 inh-2: -3.7; GASC-1 inh: -6.4; NR2E3 ag confirm: 90.1*; VP16 counter: 74.9*

What do the screens show for `CC(=O)OC(C)(C)/C=C/C(=O)C(C)(O)C1C(O)CC2(C)C3CC=C4C(CC(O)C(=O)C4(C)C)C3(C)C(=O)CC12C` (stereo unspecified)?
DAX1 inh-1: -7.5; SMARCA2 act: -6.9; NR2E3 ag-2: 62.7; DAX1 inh-2: -3.5; NR2E3 ag confirm: 79.7*; VP16 counter: 47.6

How did O=NN(CCF)C(=O)NC1CCC(=O)NC1=O (stereo unspecified) do in these assays?
DAX1 inh-1: 0.2; SMARCA2 act: -1.8; NR2E3 ag-2: 10.7
